# Bfl-1 A1 inh: inhibitors of the anti-apoptotic protein A1, read as caspase activation; 0.066% of 330,000 active; MEF A1-2A-BIM cells, Caspase-Glo 3/7 luminescence, 3 h; percent of clofoctol response, vehicle zero; AID 2462; caspase activation, % (concentration not given with the values);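 active means over half of replicate activation scores above 10%, or exactly half above 10 with the replicate mean above 10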
# CHOP UPR activ: apoptotic UPR (CHOP) activation | CHO-CHOP luciferase reporter, luminescence; percent of tunicamycin response over DMSO baseline | 0.34% of 330,000 active | activation, % at 10 µM;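 active means at 10 µM dose, activation of 40% or more, normalized to positive control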;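 further: 100% = tunicamycin at 10 µg/mL and 0% = DMSO alone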
#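 Assay system: CHO-CHOP cells, stable luciferase reporter of PERK-eIF2a-CHOP signalling / Buffer or medium: F12 plus 10% serum / Compound dosing: one dose, 10 µM in 0.5% DMSO / Times: 6 h compound treatment, 37 °C / Technique: luciferase luminescence / Read-out: % reporter activation, DMSO baseline versus tunicamycin full activation / Benchmarks: tunicamycin and DMSO controls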
# XBP1 UPR activ: adaptive UPR (XBP1) activation | activation, % at 20 µM | 0.33% of 330,000 active | AID 463104 | CHO-XBP1 luciferase reporter, IRE1-XBP1 UPR activation, luminescence; percent of tunicamycin response, DMSO as zero;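 active means versus positive control, 20 µM dose yields 30% or more activation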;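 further: 100% = tunicamycin at 10 µg/mL and 0% = DMSO only wells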
#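 assay system = CHO-XBP1 luciferase reporter cells | amount = 1000 cells/well | buffer or medium = F12 plus 10% FBS | compound dosing = single point, 20 µM final compound, 1% DMSO | incubation = 16-18 h cell attachment at 37 °C, then 6 h compound exposure | detection = Steady-Glo luminescence read | controls = tunicamycin 10 µg/mL and vehicle-only wells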
# CHOP inh: CHOP inhibition in unfolded protein response; CHO-K1 CHOP-promoter luciferase, tunicamycin-induced, 15-18 h; inhibition, % at 10 µM; 3.8% of 220,000 active; AID 2732;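 active means compounds that reduced the stress-induced luciferase reporter signal by more than about 70% of percent inhibition, limit read from the data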;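 further: 0% = tunicamycin plus vehicle and 100% = wells without tunicamycin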
# CHOP inh conf: confirmation of CHOP induction inhibitors; shares compounds with CHOP inh; CHO-CHOP promoter luciferase reporter, tunicamycin-induced, luminescence; inhibition, % at 10 µM; 45% of 2,100 active;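 active means mean of three repeat readings of reporter signal inhibition above a set limit, cut at about 70% in these data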;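 further: 0% = tunicamycin plus vehicle and 100% = wells lacking tunicamycin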
# * hit, by the source's call; . = no result given. Only a selection was taken, and hits are over-represented in it overall.
SMILES,Bfl-1 A1 inh,CHOP UPR activ,XBP1 UPR activ,CHOP inh,CHOP inh conf
CCS(=O)(=O)c1nc(S(=O)(=O)c2ccc(C)cc2)c(N2CCC(C)CC2)s1,-0.8,1.6,-8.5,.,.
O=C1CS(=O)(=O)c2ccccc2N1,0.9,-0.3,-1.5,.,.
O=C(c1ccc(OC2CCN(CCCc3ccccc3)CC2)cc1)N1CCCC1,2.2,2.5,-4.0,.,.
COc1cccc(NC(=O)CSc2nc3c(sc4ccccc43)c(=O)n2CCCN2CCCC2)c1,0.6,6.3,4.7,.,.
CCCCS(=O)CC(COC)OC(=O)c1ccccc1 (stereo not given),-0.5,-0.2,3.1,17.0,.
Cc1cc(N/N=C\c2ccccc2)nc(-c2ccccc2O)n1,-0.9,3.5,-0.2,58.0,.
Cc1cc(N=Nc2c(O)c3ccccc3[nH]c2=O)ccc1N=Nc1ccc(C(=O)N(C)C)cc1,.,6.0,-0.2,104.5*,18.1
CCOC(=O)[C@H]1[C@H]2COc3ccc(Br)cc3[C@@H]2N2C(=O)c3c(C)cc(C)cc3NC(=O)[C@@]12C,0.9,0.9,-1.3,.,.
Cc1ccc(S(=O)(=O)N2CCCCC2)cc1NC(=O)CNc1ccc(C(F)(F)F)cc1,0.9,0.3,0.9,.,.
CCOC(=O)C(NC(=O)Nc1cccc(C)n1)(OCC(F)(F)F)C(F)(F)F (stereo not given),-0.2,0.2,2.5,106.0*,94.8*
Cc1cccc(COc2ccccc2C(=O)OCC(=O)N(C)c2c(N)n(Cc3ccccc3)c(=O)[nH]c2=O)c1,0.5,0.4,-3.0,.,.
O=C(OCC(F)(F)F)c1cccc(COc2ccc3ccccc3c2)c1,-8.3,-10.1,-12.0,97.1*,115.5*
COc1ccc(/C=C(\C#N)c2nc3ccc(C)cc3[nH]2)cc1Oc1ccc(C(F)(F)F)cc1[N+](=O)[O-],0.6,9.3,14.0,101.6*,58.5
CCc1nc2nc(C)c(NS(=O)(=O)c3ccc(C4CCCCC4)cc3)c(=O)n2[nH]1,0.7,-0.4,-1.7,.,.
CC(=O)Nc1sc(N/N=C\c2ccccc2)nc1-c1cccs1,0.0,0.2,-1.7,0.9,.
Cc1ccc(O)c(NC(=O)c2noc3c2CCc2ccccc2-3)c1,0.4,7.8,1.9,107.3*,-96.1
CCOc1ccc(-c2nc(N)ncc2Oc2cccc(OC)c2)c(O)c1,1.0,-0.3,2.6,109.7*,25.0
O=C(N=Nc1c(O)[nH]c2ccccc12)c1cccc(S(=O)(=O)N2CCCCC2)c1,0.4,2.8,14.1,96.8*,-26.7
COc1ccc(Cl)cc1NC(=O)c1cc(-c2cc(C)ccc2O)n[nH]1,-0.3,-0.2,0.8,100.2*,-9.1
Cc1cccc(C)c1NC(=O)COc1ccccc1C(=O)Nc1ccc(Br)cn1,2.3,2.3,3.4,106.3*,101.5*
CCC(=O)NC(c1ccc(Cl)cc1Cl)c1ccc2cccnc2c1O (stereo not given),0.3,0.8,2.8,.,.
CC1=C(C)/C(=N\OS(=O)(=O)c2ccccc2)C=CC1=O,-1.3,-10.6,-5.9,.,124.0*
Cc1cccc(CSC2=NCCN2S(=O)(=O)c2ccc(F)cc2)c1,1.3,3.9,-1.0,.,.
O=C(Cc1ccc(Cl)cc1)Nc1ccccc1N1CCN(C(=O)c2ccccc2)CC1,-0.4,-0.3,-2.2,.,.
CC(C)(C)c1cc(C(c2cccnc2)N2CCN(CCO)CC2)cc(C(C)(C)C)c1O (stereo not given),25.4*,-8.9,-9.3,110.3*,-59.8
SMILES,Bfl-1 A1 inh,CHOP UPR activ,XBP1 UPR activ,CHOP inh,CHOP inh conf
COc1ccc(CNC(=O)[C@@H]2CC=C[C@@H]3CCN(Cc4ccc(Cl)c(Cl)c4)C(=O)[C@@H]32)cc1,0.4,-1.7,-2.2,.,.
COc1cccc(Oc2cn[nH]c2-c2ccc(OCC(=O)NN)cc2O)c1,0.0,0.7,6.7,.,.
CCOC(=O)/C=C/S(=O)(=O)c1ccc(NC(C)=O)cc1,2.7,-11.6,-7.8,.,120.6*
CC1CCCN(S(=O)(=O)c2ccc(C(=O)Nc3nnc(-c4ccccc4Cl)o3)cc2)C1 (stereo not given),0.6,3.1,4.8,98.4*,34.5
O=C(O)CCC(NC(=O)c1ccccc1C(=O)O)C(=O)O (stereo not given),.,.,.,-0.4,.
CC1=NOC(=O)/C1=C/c1ccc2c(c1)OCO2,-0.1,0.0,-1.8,100.3*,-27.2
Cc1ccc(C(=O)/C=C\NCc2ccccc2)cc1,-1.7,6.4,3.9,58.0,.
COC(=O)c1ccc2c(c1)C(C)(C)C(/C=C/c1ccc(O)cc1)=[N+]2C,10.5*,-10.8,-6.7,112.1*,137.6*
CCOC(=O)c1csc(NC(=O)CN2CCOCC2)n1,-0.5,-2.2,-2.2,.,.
Fc1ccc(NC(=S)N2CCN(c3ncccn3)CC2)cc1,0.7,-0.7,-1.5,16.6,.
OC1(c2cccc(C(F)(F)F)c2)CCN(c2ncnc3c2[nH]c2ccc(F)cc23)CC1,.,.,.,.,101.6*
CC(=O)Nc1ccc(NC(=O)CSc2ccccn2)cc1,0.0,0.1,-1.5,-14.6,.
O=C(Nc1ccc(F)c(Cl)c1)Nc1csc2ccccc12,0.8,13.4,-1.7,98.9*,25.9
Cc1cccc(C(=O)NNC(=O)c2cc3cc4ccccc4nc3s2)c1,1.5,-0.6,-3.5,103.1*,5.6
COc1ccccc1C(=O)NC(=Nc1nc2ccccc2o1)NC(=O)c1ccccc1OC,0.1,-4.8,-4.9,106.4*,133.8*
CC(=O)C1C(=O)c2c(cccc2[N+](=O)[O-])C1=Nc1ccc(S(N)(=O)=O)cc1 (stereo not given),0.8,-2.7,-0.7,-2.4,.
CC1=CC(=C2C(=O)c3ccccc3C2=O)C=C(C)N1C,0.3,4.1,1.8,21.4,.
Cc1ccc2c(c1)c(=O)c1c3n2CCN(C(=O)CCl)C3CC1 (stereo not given),-0.3,2.4,1.1,.,18.7
Cc1cc(Cl)ccc1NC(=O)CSc1nnc(-c2ccncc2)n1Cc1ccco1,-0.4,-0.6,-1.1,1.3,.
CCNc1nc(CC)nc2c1oc1ccccc12,0.3,2.2,2.0,12.4,.
COc1cccc(-n2nc(C#N)c(Cl)cc2=O)c1,.,3.3,-8.3,106.7*,-77.4
CC(C)(C)n1nnnc1CN(Cc1ccc(F)cc1)Cc1ccco1,0.9,-0.9,-0.7,100.6*,62.3
O=c1[nH]c(NCCO)nc2c1C1(CCCCC1)Cc1ccccc1-2,0.8,-2.4,-2.0,98.6*,13.1
O=C(N/N=C/C=C\c1ccccc1[N+](=O)[O-])c1cc(-c2ccc3ccccc3c2)n[nH]1,.,.,.,106.2*,-33.8
Oc1ccc(/C=N/n2c(-c3ccco3)csc2=Nc2cccnc2)c(O)c1,-0.4,0.3,2.4,40.2,.
CC(C)(C)c1ccc(C(=O)NC(=S)NNC(=O)c2cccs2)cc1,1.1,.,.,107.4*,133.7*
O=[N+]([O-])c1c(NCCCO)cc(Sc2ccc(Cl)cc2)c2nonc12,2.4,.,.,110.7*,141.0*
CC1=NOC(=O)/C1=C\c1ccc2c(c1)OCO2,0.2,-0.3,1.4,101.0*,-30.6
COc1ccc2oc(=O)c(C(=O)Nc3ccccc3O)cc2c1,-7.4,0.6,1.5,101.0*,21.4
CCOC(=O)N1CCC(n2c(=S)[nH]c3cc(OCC)c(OCC)cc3c2=O)CC1,.,16.4,24.4,101.0*,98.0*

# Screens from PubChem.
